Results from ChEMBL document CHEMBL1127049, “Nonpeptide angiotensin II receptor antagonists. 2. Design, synthesis, and structure-activity relationships of 2-alkyl-4-(1H-pyrrol-1-yl)-1H-imidazole derivatives: profile of 2-propyl-1-[[2'-(1H-tetrazol-5-yl)-[1,1' -biphenyl]-4-yl]-methyl]-4-[2-(trifluoroacetyl)-1H-pyrrol-1-yl]-1H- …” (J Med Chem, 1993).

Assays:
[1] = molecular target: T1, Angiotensin II receptor (AT-1) type-1 (Rattus norvegicus, UniProt P29089+P25095); test: Inhibitory concentration against binding of [125I]angiotensin II to rat liver expressing Angiotensin II receptor
T1 sequence (P29089 whole entry): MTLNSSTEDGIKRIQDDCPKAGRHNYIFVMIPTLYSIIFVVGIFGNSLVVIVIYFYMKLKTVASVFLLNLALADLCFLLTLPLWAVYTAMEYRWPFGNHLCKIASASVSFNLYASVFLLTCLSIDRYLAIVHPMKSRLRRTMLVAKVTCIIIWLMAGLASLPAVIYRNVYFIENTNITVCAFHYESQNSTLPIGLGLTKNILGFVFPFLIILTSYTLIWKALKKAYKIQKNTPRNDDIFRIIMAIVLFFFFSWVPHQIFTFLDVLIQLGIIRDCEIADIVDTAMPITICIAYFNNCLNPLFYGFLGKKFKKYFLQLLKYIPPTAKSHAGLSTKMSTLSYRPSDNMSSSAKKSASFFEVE
T1 sequence (P25095 whole entry): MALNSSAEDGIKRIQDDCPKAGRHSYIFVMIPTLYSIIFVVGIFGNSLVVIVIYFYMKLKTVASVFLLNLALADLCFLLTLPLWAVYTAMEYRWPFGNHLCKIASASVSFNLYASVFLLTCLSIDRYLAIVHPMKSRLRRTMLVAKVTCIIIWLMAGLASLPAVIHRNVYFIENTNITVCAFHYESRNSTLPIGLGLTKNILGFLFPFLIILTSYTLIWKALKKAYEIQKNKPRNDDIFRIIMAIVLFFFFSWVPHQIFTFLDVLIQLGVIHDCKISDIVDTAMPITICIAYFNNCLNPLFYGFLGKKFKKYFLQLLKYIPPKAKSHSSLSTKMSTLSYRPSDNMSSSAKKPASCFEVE
Method in brief: (§1)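 Rat liver membranes homogenized in 10 mM HEPES pH 7.4 with protease inhibitors, captopril and PMSF. Nonspecific binding defined with 1.0 µM saralasin. No BSA. IC50 by nonlinear fit to mass-action equation from at least five or six concentrations.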

[2] = system: Rattus norvegicus; test: Effect on mean arterial pressure after oral dosing at 10 mg/kg to renal hypertensive rats; assay type: functional, Artery
Method in brief: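 Male Sprague-Dawley rats, bilateral renal artery clipping at 5 weeks, used 10-12 weeks later; aortic cannula to neck, 48 h recovery; rats with mean BP <150 mmHg excluded. Compound suspended in 0.5% methocel in water, oral gavage 10 mg/kg in 2 mL/kg to conscious rats (n = 5-6). BP and heart rate recorded continuously, averaged over 30-min intervals.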

[3] = system: Rattus norvegicus; test: Tested in vivo for effective dose (iv) that produces inhibition of pressor response to Angiotensin II in conscious normotensive rats; assay type: functional
[4] = molecular target: T1, Angiotensin II receptor (AT-1) type-1; test: Tested for inhibitory concentration against AT1 receptor binding affinity in rat liver; method in brief: as §1

Compound	IC50 [1]	IC50 [4]	Change in BP [2]	ED50 [3]
CCCCc1nc(-n2cccc2C(=O)C(F)(F)F)c(C(=O)OC)n1Cc1ccc(-c2ccccc2-c2nn[nH]n2)cc1	3.57 nM		-19	
CCCCc1nc(-n2cccc2)c(C(=O)O)n1Cc1ccc(-c2ccccc2-c2nn[nH]n2)cc1	1.57 nM		-27	38 µg/min/kg
CCCc1nc(-n2cccc2C(O)C(F)(F)F)c(C(=O)O)n1Cc1ccc(-c2ccccc2-c2nn[nH]n2)cc1 (stereo not given)	1.04 nM			
CCCc1nc(-n2cccc2)c(/C=C/C(=O)O)n1Cc1ccc(-c2ccccc2-c2nn[nH]n2)cc1	4 nM			
CCCc1nc(-n2ccc(C(=O)O)c2)c(C(=O)O)n1Cc1ccc(-c2ccccc2-c2nn[nH]n2)cc1	25.1 nM			
CCCc1nc(-n2cccc2C(=O)C(F)(F)F)c(C(=O)OC)n1Cc1ccc(-c2ccccc2-c2nn[nH]n2)cc1	3.64 nM		-28	36 µg/min/kg
CCCc1nc(-n2cccc2C(=O)O)c(C(=O)O)n1Cc1ccc(-c2ccccc2-c2nn[nH]n2)cc1	11.2 nM			
CCCCc1nc(-n2cccc2)c(C(=O)c2ccccc2)n1Cc1ccc(-c2ccccc2-c2nn[nH]n2)cc1	23.3 nM			
CCCc1nc(-n2cccc2C(=O)C(F)(F)F)c(C(=O)O)n1Cc1ccc(-c2ccccc2-c2nn[nH]n2)cc1	0.58 nM		-29	6.23 µg/min/kg
CCCc1nc(-n2ccc(C(=O)OCC)c2)c(C(=O)OC)n1Cc1ccc(-c2ccccc2-c2nn[nH]n2)cc1	158 nM			
CCCCc1nc(-n2cccc2)c(C#N)n1Cc1ccc(-c2ccccc2-c2nn[nH]n2)cc1	209 nM			
CCCc1nc(C(F)(F)C(F)(F)F)c(C(=O)O)n1Cc1ccc(-c2ccccc2-c2nn[nH]n2)cc1		3.4 nM		
CCCCc1nc(-n2cccc2C(=O)C(F)(F)F)c(C(=O)O)n1Cc1ccc(-c2ccccc2-c2nn[nH]n2)cc1	2.37 nM		-16	
CCCc1nc(-n2cccc2)c(C#N)n1Cc1ccc(-c2ccccc2-c2nn[nH]n2)cc1	332 nM			
CCCc1nc(-n2cccc2C(=O)O)c(C#N)n1Cc1ccc(-c2ccccc2-c2nn[nH]n2)cc1	103 nM			
CCCc1nc(-n2cccc2C(=O)O)c(C(N)=O)n1Cc1ccc(-c2ccccc2-c2nn[nH]n2)cc1	8.76 nM			
CCCc1nc(-n2cccc2)c(C(=O)O)n1Cc1ccc(-c2ccccc2-c2nn[nH]n2)cc1	1.71 nM		-25	27 µg/min/kg
CCCc1nc(-n2cccc2C(O)C(F)(F)F)c(C#N)n1Cc1ccc(-c2ccccc2-c2nn[nH]n2)cc1 (stereo not given)	233 nM			
CCCc1nc(-n2cccc2)c(/C=C(\C)C(=O)O)n1Cc1ccc(-c2ccccc2-c2nn[nH]n2)cc1	2.5 nM			
CCCc1nc(-n2cccc2C(=O)C(F)(F)F)c(C#N)n1Cc1ccc(-c2ccccc2-c2nn[nH]n2)cc1	171 nM			
CCCc1nc(-n2ccc(C(=O)OCC)c2)c(C(=O)O)n1Cc1ccc(-c2ccccc2-c2nn[nH]n2)cc1	22 nM			
CCCCc1nc(-n2cccc2)cn1Cc1ccc(-c2ccccc2-c2nn[nH]n2)cc1	27 nM			
CCCc1nc(-n2cccc2)c(/C=C(\C)C(=O)OCC)n1Cc1ccc(-c2ccccc2-c2nn[nH]n2)cc1	2.8 nM		-12	
CCCc1nc(-n2cccc2)cn1Cc1ccc(-c2ccccc2-c2nn[nH]n2)cc1	5.6 nM			
CCCc1nc(-n2cccc2C=O)c(C(=O)O)n1Cc1ccc(-c2ccccc2-c2nn[nH]n2)cc1	0.8 nM			
CCCc1nc(-n2ccc(C(=O)OC)c2C)c(C(=O)OC)n1Cc1ccc(-c2ccccc2-c2nn[nH]n2)cc1	18.8 nM			
CCCCc1nc(Cl)c(C(=O)O)n1Cc1ccc(-c2ccccc2-c2nn[nH]n2)cc1 [CARBOXYLIC ACID METABOLITE]			-22	13.6 µg/min/kg
CCCCc1nc(Cl)c(CO)n1Cc1ccc(-c2ccccc2-c2nnn[nH]2)cc1 [LOSARTAN]			-27	75.9 µg/min/kg

More lines, main results first:

IC50 [1]	IC50 [4]	Compound	Change in BP [2]	ED50 [3]
23.8 nM		CCCc1nc(-n2c(C)ccc2C)c(CO)n1Cc1ccc(-c2ccccc2-c2nn[nH]n2)cc1		
1.37 nM		CCCc1nc(-n2ccc(C(=O)OC)c2C)c(C(=O)O)n1Cc1ccc(-c2ccccc2-c2nn[nH]n2)cc1		
2.81 nM		Cc1ccc(C)n1-c1nc(C2CC2)n(Cc2ccc(-c3ccccc3-c3nn[nH]n3)cc2)c1C(=O)O	-11	
0.14 nM		CCCc1nc(-n2c(Cl)ccc2Cl)c(C(=O)O)n1Cc1ccc(-c2ccccc2-c2nn[nH]n2)cc1		
3.32 nM		CCCc1nc(-n2c(C)ccc2C)c(/C=C/C(=O)O)n1Cc1ccc(-c2ccccc2-c2nn[nH]n2)cc1	-8	16.4 µg/min/kg
20.9 nM		CCCc1nc(-n2c(C)ccc2C)c(C(=O)OC)n1Cc1ccc(-c2ccccc2-c2nn[nH]n2)cc1	-8	
0.82 nM		CCCc1nc(-n2c(C)ccc2C)c(C(=O)O)n1Cc1ccc(-c2ccccc2-c2nn[nH]n2)cc1	-26	
15.1 nM		CCCc1nc(-n2c(C)ccc2CCC)c(C(=O)OC)n1Cc1ccc(-c2ccccc2-c2nn[nH]n2)cc1		
188 nM		CCCc1nc(-n2c(C)ccc2C)c(C#N)n1Cc1ccc(-c2ccccc2-c2nn[nH]n2)cc1		
3.93 nM		CCCc1nc(-n2c(Cl)ccc2Cl)c(C(=O)OCC)n1Cc1ccc(-c2ccccc2-c2nn[nH]n2)cc1		
11 nM		CCCc1nc(-n2ccc(C(=O)O)c2C)c(C(=O)O)n1Cc1ccc(-c2ccccc2-c2nn[nH]n2)cc1		
53.3 nM		CCCc1nc(-n2cccc2C(=O)OC)c(C#N)n1Cc1ccc(-c2ccccc2-c2nn[nH]n2)cc1		
12.2 nM		CCCc1nc(-n2cccc2)c(C(=O)OCC)n1Cc1ccc(-c2ccccc2-c2nn[nH]n2)cc1	-22	
21.6 nM		CCCc1nc(-n2c(C)ccc2C)c(/C=C/C(=O)OC)n1Cc1ccc(-c2ccccc2-c2nn[nH]n2)cc1		
65.5 nM		COC(=O)c1c(-n2c(C)ccc2C)nc(C2CC2)n1Cc1ccc(-c2ccccc2-c2nn[nH]n2)cc1		
0.9 nM		CCCc1nc(-n2c(C)ccc2CCC)c(C(=O)O)n1Cc1ccc(-c2ccccc2-c2nn[nH]n2)cc1	-6	
13.7 nM		CCCc1nc(-n2c(C)ccc2C)c(C=O)n1Cc1ccc(-c2ccccc2-c2nn[nH]n2)cc1		
